According to ChEMBL document CHEMBL4011622, “The Structure-Activity Relationship of a Tetrahydroisoquinoline Class of N-Methyl-d-Aspartate Receptor Modulators that Potentiates GluN2B-Containing N-Methyl-d-Aspartate Receptors” (J Med Chem, 2017):

What was measured:
[1] = molecular target: Glutamate NMDA receptor; Grin1/Grin2c (Rattus norvegicus, UniProt P35439+Q00961); experiment: Positive allosteric modulation of recombinant rat GluN1/GluN2C receptor expressed in xenopus laevis oocyte assessed as potentiation of glutamate and glycine-induced current response at holding potential -40mV by two electrode voltage clamp method
In short: (§1)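 Two-electrode voltage clamp at -40 mV, 23°C, pH 7.4 Ba²⁺ recording solution, on Xenopus oocytes expressing rat NMDA receptors. Currents were evoked by 100 µM glutamate plus 30 µM glycine, with compound co-applied (DMSO 0.05–0.5% final). Each compound used at least 4 oocytes from at least 2 frogs.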

[2] = molecular target: Glutamate NMDA receptor; Grin1/Grin2c (Rattus norvegicus) (UniProt P35439+Q00961); experiment: Positive allosteric modulation of recombinant rat GluN1/GluN2C receptor expressed in xenopus laevis oocyte assessed as potentiation of glutamate and glycine-induced current response at 30 uM at holding potential -40mV by two electrode voltage clamp method relative to control; in short: as §1
[3] = molecular target: Glutamate NMDA receptor; Grin1/Grin2b (Rattus norvegicus) (UniProt P35439+Q00960); experiment: Positive allosteric modulation of recombinant rat GluN1/GluN2B receptor expressed in xenopus laevis oocyte assessed as potentiation of glutamate and glycine-induced current response at 30 uM at holding potential -40mV by two electrode voltage clamp method relative to control
In short: as §1, with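 “final). […]” for “final).”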

[4] = molecular target: Glutamate NMDA receptor; Grin1/Grin2b (Rattus norvegicus, UniProt P35439+Q00960); experiment: Positive allosteric modulation of recombinant rat GluN1/GluN2B receptor expressed in xenopus laevis oocyte assessed as potentiation of glutamate and glycine-induced current response at holding potential -40mV by two electrode voltage clamp method; in short: as §1
[5] = molecular target: Ionotropic glutamate receptor NMDA 1/2D (Rattus norvegicus, UniProt P35439+Q62645); experiment: Positive allosteric modulation of recombinant rat GluN1/GluN2D receptor expressed in xenopus laevis oocyte assessed as potentiation of glutamate and glycine-induced current response at holding potential -40mV by two electrode voltage clamp method; in short: as §1
[6] = molecular target: Ionotropic glutamate receptor NMDA 1/2D (Rattus norvegicus) (UniProt P35439+Q62645); experiment: Positive allosteric modulation of recombinant rat GluN1/GluN2D receptor expressed in xenopus laevis oocyte assessed as potentiation of glutamate and glycine-induced current response at 30 uM at holding potential -40mV by two electrode voltage clamp method relative to control; in short: as §1

| EC50 [1] | Emax [2] | Emax [3] | EC50 [4] | EC50 [5] | Emax [6] | Activity [2] | Activity [3] | Activity [6] | SMILES |
| --- | --- | --- | --- | --- | --- | --- | --- | --- | --- |
| 920 nM | 132% | 157% | 1500 nM | – | – | – | – | – | CC(C)Oc1ccc(OCC2c3ccc(OC(C)C)cc3CCN2C(=O)c2cccc(C(F)(F)F)c2)cc1 (stereo not drawn) |
| 940 nM | 166% | 174% | 340 nM | 280 nM | 135% | – | – | – | CCOc1ccc(OCC2c3ccc(OC(C)C)cc3CCN2C(=S)c2cccc(Br)c2)cc1 (stereo not drawn) |
| 4500 nM | 173% | 210% | 4400 nM | 4900 nM | 163% | 169% | 202% | 161% | CCOc1ccc(OCC2c3ccc(OC4CCCC4)cc3CCN2C(=O)c2cccc(F)c2)cc1 (stereo not drawn) |
| 1800 nM | 150% | 173% | 3700 nM | 2900 nM | 137% | 145% | 172% | 133% | CCOc1ccc(OCC2c3ccc(OC(C)C)cc3CCN2C(=O)c2ccc(F)c(F)c2)cc1 (stereo not drawn) |
| 2700 nM | 135% | 185% | 7100 nM | – | – | 133% | 179% | 103% | CC(C)Oc1ccc(OCC2c3ccc(OC(C)C)cc3CCN2C(=O)c2cccc(F)c2)cc1 (stereo not drawn) |
| – | – | – | – | – | – | 83% | 88% | 69% | CCOc1ccc(OCC2c3ccc(OC(C)C)cc3CCN2C(=O)c2ccccc2)cc1 (stereo not drawn) |
| – | – | – | – | – | – | 93% | 67% | 79% | CCOc1ccc(OCC2c3ccc(OC(C)C)cc3CCN2C(=O)c2ccccc2Cl)cc1 (stereo not drawn) |
| 690 nM | 310% | 172% | 1700 nM | 1600 nM | 414% | 215% | 159% | 408% | COc1ccc(OCC2c3ccc(OC(C)C)cc3CCN2C(=O)c2cccc(I)c2)cc1 (stereo not drawn) |
| 9500 nM | 290% | 182% | 12000 nM | 11000 nM | 288% | 251% | 163% | 244% | COc1ccc(OCC2c3ccc(OC(C)C)cc3CCN2C(=O)c2ccc(Cl)cc2)cc1 (stereo not drawn) |
| 2300 nM | 313% | 221% | 4900 nM | 4000 nM | 464% | 289% | 213% | 418% | COc1ccc(OCC2c3ccc(N4CCCCC4)cc3CCN2C(=O)c2cccc(Cl)c2)cc1 (stereo not drawn) |
| – | – | – | – | – | – | 77% | 94% | 67% | CCOc1ccc(OCC2c3ccc(OCC)cc3CCN2C(=O)c2cccc(F)c2)cc1 (stereo not drawn) |
| – | – | – | – | – | – | 65% | 89% | 44% | CCOc1ccc(OCC2c3ccc(OC(C)C)cc3CCN2C(=O)c2cccc(OC)c2)cc1 (stereo not drawn) |
| 2400 nM | 294% | 167% | 7800 nM | 3000 nM | 344% | 285% | 158% | 329% | CCOc1ccc2c(c1)CCN(C(=O)c1cccc(Cl)c1)C2COc1ccc(OC)cc1 (stereo not drawn) |
| – | – | – | 36000 nM | – | – | – | – | – | COc1ccc(OCC2c3ccc(OC(C)C)cc3CCN2C(=O)c2cccc(F)c2)cc1 (stereo not drawn) |
| 6200 nM | 132% | – | – | 5400 nM | 125% | 132% | 99% | 125% | COc1cccc(OCC2c3ccc(OC(C)C)cc3CCN2C(=O)c2cccc(Cl)c2)c1 (stereo not drawn) |
| 900 nM | – | – | 1500 nM | 1400 nM | – | – | – | – | COc1ccc(OCC2c3ccc(OCC(C)C)cc3CCN2C(=O)c2cccc(Cl)c2)cc1 (stereo not drawn) |
| 1200 nM | 225% | 265% | 2700 nM | 1900 nM | 317% | 222% | 259% | 309% | COc1ccc(OCC2c3ccc(OC4CCCCC4)cc3CCN2C(=O)c2cccc(Cl)c2)cc1 (stereo not drawn) |
| – | – | – | – | – | – | 133% | 127% | 104% | CCOc1ccc(OCC2c3ccc(N4CCOCC4)cc3CCN2C(=O)c2cccc(Cl)c2)cc1 (stereo not drawn) |
| 1400 nM | 170% | 184% | 550 nM | 1200 nM | 159% | – | – | – | CCOc1ccc(OCC2c3ccc(OC(C)C)cc3CCN2C(=S)c2cccc(F)c2)cc1 (stereo not drawn) |

| EC50 [1] | Emax [2] | Emax [3] | EC50 [4] | EC50 [5] | Emax [6] | Activity [2] | Activity [3] | Activity [6] | SMILES |
| --- | --- | --- | --- | --- | --- | --- | --- | --- | --- |
| – | – | – | – | – | – | 91% | 104% | 75% | CCOc1ccc(OCC2c3ccc(OCC)cc3CCN2C(=O)c2cccc(Cl)c2)cc1 (stereo not drawn) |
| – | – | – | – | – | – | 117% | 98% | 105% | COc1ccc(OCC2c3ccc(OC(C)C)cc3CCN2C(=O)c2cccc(O)c2)cc1 (stereo not drawn) |
| – | – | 152% | 7200 nM | – | – | 104% | 147% | 91% | CCOc1ccc(OCC2c3ccc(OC(C)C)cc3CCN2C(=O)c2cccc(F)c2)cc1 (stereo not drawn) |
| 4700 nM | 261% | 141% | 9300 nM | 5100 nM | 363% | 239% | 138% | 333% | COc1ccc(OCC2c3ccc(NC(C)C)cc3CCN2C(=O)c2cccc(Cl)c2)cc1 (stereo not drawn) |
| 1500 nM | 192% | 130% | 1400 nM | 1700 nM | 152% | 189% | 130% | 150% | CC(C)Oc1ccc2c(c1)CCN(C(=O)c1cccc(Cl)c1)C2COc1ccc(OC(F)(F)F)cc1 (stereo not drawn) |
| 2400 nM | 293% | – | – | 3800 nM | 327% | 285% | 99% | 307% | COc1ccc(OCC2c3ccc(N(C)C)cc3CCN2C(=O)c2cccc(Br)c2)cc1 (stereo not drawn) |
| 1700 nM | 138% | 160% | 3800 nM | – | – | 134% | 159% | 111% | CC(C)Oc1ccc(OCC2c3ccc(OC(C)C)cc3CCN2C(=O)c2cccc(Cl)c2)cc1 (stereo not drawn) |
| – | – | – | – | – | – | 101% | 112% | 88% | CCOc1ccc(OCC2c3ccc(OC(C)C)cc3CCN2C(=O)c2ccc(Cl)cc2)cc1 (stereo not drawn) |
| – | – | – | – | – | – | 105% | 106% | 107% | COc1ccc(OCC2c3ccc(OC(C)C)cc3CCN2C(=O)c2cccc(N)c2)cc1 (stereo not drawn) |
| – | – | – | – | – | – | 92% | 112% | 92% | CCOc1ccc(OCC2c3ccc(OC(C)C)cc3CCN2C(=O)c2cccc(-c3ccccc3)c2)cc1 (stereo not drawn) |
| – | – | – | – | – | – | 68% | 61% | 55% | CCOc1ccc(OCC2c3ccc(OC(C)C)cc3CCN2C(=O)c2ccccc2F)cc1 (stereo not drawn) |
| 2000 nM | 424% | 235% | 5900 nM | 4000 nM | 549% | 404% | 228% | 500% | COc1ccc(OCC2c3ccc(N(C)C(C)C)cc3CCN2C(=O)c2cccc(Cl)c2)cc1 (stereo not drawn) |
| 2800 nM | 358% | 203% | 5300 nM | 3400 nM | 351% | 337% | 198% | 335% | COc1ccc(OCC2c3ccc(OC(C)C)cc3CCN2C(=O)c2cccc([N+](=O)[O-])c2)cc1 (stereo not drawn) |
| – | – | – | – | – | – | 138% | 110% | 114% | COc1ccc(OCC2c3ccc(OC(C)C)cc3CCN2C(=O)c2ccc(OC)cc2)cc1 (stereo not drawn) |
| – | – | – | – | – | – | 67% | 78% | 43% | CCOc1ccc(OCC2c3ccc(OC(C)C)cc3CCN2C(=O)c2cccc(C)c2)cc1 (stereo not drawn) |
| 1800 nM | 135% | 137% | 3400 nM | – | – | 133% | 136% | 98% | CCOc1ccc(OCC2c3ccc(OC(C)C)cc3CCN2C(=O)c2cccc(Br)c2)cc1 (stereo not drawn) |
| – | – | – | – | – | – | 107% | 118% | 90% | CCOc1ccc(OCC2c3ccc(OC(C)C)cc3CCN2C(=O)c2ccc(F)cc2)cc1 (stereo not drawn) |
| 4000 nM | 315% | – | – | 4400 nM | 349% | 288% | 127% | 322% | COc1ccc(OCC2c3ccc(N(C)C)cc3CCN2C(=O)c2cccc(Cl)c2)cc1 (stereo not drawn) |

| SMILES | EC50 [1] | Emax [2] | Emax [3] | EC50 [4] | EC50 [5] | Emax [6] | Activity [2] | Activity [3] | Activity [6] |
| --- | --- | --- | --- | --- | --- | --- | --- | --- | --- |
| CCOc1ccc(OCC2c3ccc(OC(C)C)cc3CCN2C(=O)c2cccc(C(F)(F)F)c2)cc1 (stereo not drawn) | 1300 nM | – | – | 2400 nM | – | – | – | – | – |
| COc1ccc(OCC2c3ccc(OC(C)C)cc3CCN2C(=O)c2cccc(C(F)(F)F)c2)cc1 (stereo not drawn) | 1700 nM | – | – | 6100 nM | 2700 nM | – | – | – | – |
